Experimental findings from ChEMBL document CHEMBL2331340, “Novel antitumor indolizino[6,7-b]indoles with multiple modes of action: DNA cross-linking and topoisomerase I and II inhibition” (J Med Chem, 2013) are described below.

For data set [1], the system named is CCRF-CEM. As to the kind of experiment: Cytotoxicity against human CCRF-CEM cells after 72 hrs by XTT assay. In kind it is functional, cell-based. A digest of the protocol:
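CCRF-CEM T-ALL cells incubated with compound for 72 h. XTT with phenazine methosulfate then added for 6 h at 37 °C, absorbance read at 450 and 630 nm. IC50 from six or seven concentrations by median-effect analysis; mean ± STDEV, n = 3.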

Data set [2] relates to HCT-116. As to the kind of experiment: Cytotoxicity against human HCT116 cells after 72 hrs by Alamar blue assay. Format: functional, cell-based. The conditions noted are these: HCT-116, 72 h. The method in brief: (§1)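 Cells exposed to compound for 72 h, then Alamar blue added with a further 10−12 h at 37 °C and a spectrophotometric read. IC50 from six or seven concentrations by median-effect analysis; mean ± STDEV, n = 3. CL141T is a line derived from a patient lung tumor passaged as a SCID mouse xenograft.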
A general note: The colour change of resazurin is a common sign of viable cells or microbes.

Data set [3] relates to Escherichia coli. Kind of data set: Induction of Escherichia coli pEGFP-N1 DNA interstrand cross-linking at 1 to 10 uM after 2 hrs by alkaline agarose gel shift assay. A digest of the protocol:
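Plasmid pEGFP-N1 DNA (1500 ng) incubated with compound at 1, 5 and 10 μM in 3 mM NaCl/1 mM sodium phosphate pH 7.4/1 mM EDTA, 2 h at 37 °C. DNA then BamHI-linearized, EtOH-precipitated, denatured in 0.5 N NaOH/10 mM EDTA, run on 0.8% alkaline agarose at 4 °C (18 V, 22 h), stained with ethidium bromide.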
A general note: Mobility shift assays separate free from complexed probe on a gel.

Data set [4] can be described thus: Cytotoxicity against human CL141T cells after 72 hrs by Alamar blue assay. In kind it is functional, cell-based. A digest of the protocol:
as §1

Data set [5] relates to PC-3. As to the kind of experiment: Cytotoxicity against human PC3 cells after 72 hrs by Alamar blue assay. The conditions noted are these: PC-3, 72 h. In kind it is functional, cell-based. The method in brief:
as §1

Data set [6] in a line: Cytotoxicity against human OECM1 cells after 72 hrs by Alamar blue assay. Format: functional, cell-based. The conditions noted are these: OECM1, 72 h. The method in brief: as §1
Data set [7] is described as follows: Cytotoxicity against human H460 cells after 72 hrs by Alamar blue assay. In kind it is functional, cell-based. The conditions noted are these: NCI-H460, 72 h. The method in brief: as §1
Data set [8] is described as follows: Cytotoxicity against human MES-SA/Dx5 cells after 72 hrs by Presto Blue assay. Format: functional, cell-based. The conditions noted are these: MES-SA/Dx5, 72 h. The method in brief:
(§2)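 MES-SA and doxorubicin-resistant MES-SA/dx5 cells exposed for 72 h, then PrestoBlue added for 3 h at 37 °C, absorbance read at 570 and 600 nm. IC50 by median-effect analysis of six or seven concentrations; mean ± STDEV of three to six independent experiments.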

Data set [9] can be described thus: Cytotoxicity against human MES-SA cells after 72 hrs by Presto Blue assay. Format: functional, cell-based. The method in brief: as §2
For data set [10], the system named is KB. As to the kind of experiment: Cytotoxicity against human KB cells after 72 hrs by Alamar blue assay.
Data set [11] in a line: Cytotoxicity against human HEL299 cells. In kind it is cell-based. The conditions noted are these: HEL 299.
Data set [12] in a line: Cytotoxicity against human KB-VIN10 cells after 72 hrs by Alamar blue assay. The conditions noted are these: KB-VIN10, 72 h.
Data set [13] in a line: Resistance factor, ratio of IC50 for human KB-VIN10 cells to IC50 for human KB cells. Format: functional.
Data set [14] deals with HT-29. As to the kind of experiment: Cytotoxicity against human HT-29 cells after 72 hrs by Alamar blue assay. Format: functional, cell-based. The conditions noted are these: HT-29, 72 h. The method in brief: as §1
In data set [15] the test system is MES-SA. Kind of data set: Resistance factor, ratio of IC50 for human MES-SA/Dx5 cells to IC50 for human MES-SA cells. Format: functional.
For data set [16], the target named is DNA topoisomerase 2-alpha (Homo sapiens) (UniProt P11388). Kind of data set: Inhibition of DNA topoisomerase 2 (unknown origin)-mediated relaxation of supercoiled pHOT DNA after 30 to 45 mins by agarose gel electrophoresis. A digest of the protocol: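 Supercoiled pHOT DNA (125 ng) with compound in buffer stated as 0.5 M Tris-HCl pH 8.0, 1.5 M NaCl, 100 mM MgCl2, 5 mM DTT, 300 μg/mL BSA, 20 mM ATP, at 37 °C. Methods state 6 units topo II, figure legend 5 units; 30−45 min, SDS stop. Products run on 1% agarose and stained with ethidium bromide.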

Data set [17] concerns the target T1, DNA topoisomerase 1 (Homo sapiens) (UniProt P11387).
T1 sequence (whole entry): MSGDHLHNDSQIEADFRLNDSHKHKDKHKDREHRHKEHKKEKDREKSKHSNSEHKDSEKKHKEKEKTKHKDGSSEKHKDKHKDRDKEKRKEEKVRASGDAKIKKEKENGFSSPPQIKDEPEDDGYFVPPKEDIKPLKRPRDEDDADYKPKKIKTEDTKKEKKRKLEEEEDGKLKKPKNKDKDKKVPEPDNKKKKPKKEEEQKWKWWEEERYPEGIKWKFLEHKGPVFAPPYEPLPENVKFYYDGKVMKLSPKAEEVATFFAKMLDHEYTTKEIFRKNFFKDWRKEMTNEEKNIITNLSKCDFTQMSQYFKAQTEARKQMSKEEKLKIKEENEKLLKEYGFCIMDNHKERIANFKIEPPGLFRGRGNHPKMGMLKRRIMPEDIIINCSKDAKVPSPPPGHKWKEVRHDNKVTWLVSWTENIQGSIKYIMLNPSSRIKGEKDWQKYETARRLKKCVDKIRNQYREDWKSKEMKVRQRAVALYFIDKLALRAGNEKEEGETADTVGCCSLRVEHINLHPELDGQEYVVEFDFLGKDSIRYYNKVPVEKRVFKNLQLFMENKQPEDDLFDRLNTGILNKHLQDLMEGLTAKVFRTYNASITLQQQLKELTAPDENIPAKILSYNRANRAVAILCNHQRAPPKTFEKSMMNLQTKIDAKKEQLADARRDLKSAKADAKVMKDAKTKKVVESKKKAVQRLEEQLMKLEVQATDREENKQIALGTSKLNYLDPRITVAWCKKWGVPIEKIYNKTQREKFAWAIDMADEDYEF
Kind of data set: Inhibition of DNA topoisomerase 1 (unknown origin)-mediated relaxation of supercoiled pHOT DNA at 25 to 200 uM after 30 to 45 mins by agarose gel electrophoresis. A digest of the protocol:
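Supercoiled pHOT DNA (200 ng) and compound in 10 mM Tris-HCl pH 7.9 with 1 mM EDTA at 37 °C. Reaction started with 1 unit topo I, run 30−45 min, stopped with 10% SDS. Products separated on 1% agarose at 50 V for 90 min and stained with ethidium bromide.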

For data set [18], the system named is MX1. As to the kind of experiment: Cytotoxicity against human MX1 cells after 72 hrs by SRB assay. Format: functional, cell-based. The conditions noted are these: MX1, 72 h. Background: Sulforhodamine B stains cellular protein and so reports cell mass.
The subject of data set [19] is A549. Kind of data set: Cytotoxicity against human A549 cells after 72 hrs by Alamar blue assay. In kind it is functional, cell-based. The conditions noted are these: A549, 72 h. A digest of the protocol:
as §1

The nature of data set [20]: Cell cycle arrest in human CL141T cells assessed as accumulation at sub-G1 phase at 0.5 x IC50 to 2 x IC50 after 72 hrs by propidium iodide staining-based FACS flow cytometric analysis. Format: functional. A digest of the protocol:
(§3)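 CL141T cells treated at 0.5-, 1- and 2-fold IC50 for 24, 48 and 72 h. Cells fixed in ice-cold 70% EtOH, then stained with 4 μg/mL propidium iodide in PBS with 1% Triton X-100 and 0.1 mg/mL RNase A. Phase distribution from flow cytometry DNA histograms; sub-G1 fraction scored as well.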

Data set [21] relates to Mus musculus. Kind of data set: Toxicity in nude mouse xenografted with human MX1 cells assessed as body weight loss at 35 mg/kg, iv qd administered 4 days measured for 20 days. The conditions noted are these: in vivo, 480 h. The arrangement: dose 35 mg/kg, route intravenous. Format: organism-based.
A short description of data set [22]: Cell cycle arrest in human CL141T cells assessed as accumulation at G2/M phase at 2 x IC50 after 24 hrs by propidium iodide staining-based FACS flow cytometric analysis. In kind it is functional. A digest of the protocol:
as §3

The subject of data set [23] is MX1. Kind of data set: Antitumor activity against human MX1 cells xenografted in nude mouse assessed as tumor growth inhibition at 35 mg/kg, iv qd administered 4 days measured on day 20 relative to vehicle-treated control. Format: functional. The conditions noted are these: read-out: TGI.
A short description of data set [24]: Cell cycle arrest in human CL141T cells assessed as accumulation at S phase at 3.75 to 15 uM after 24 hrs by propidium iodide staining-based FACS flow cytometric analysis. Format: functional. A digest of the protocol: as §3
A short description of data set [25]: Cell cycle arrest in human CL141T cells assessed as accumulation at G2/M phase at 0.5 x IC50 to 1 x IC50 after 48 to 72 hrs by propidium iodide staining-based FACS flow cytometric analysis. Format: functional. A digest of the protocol:
as §3

The target in data set [26] is DNA topoisomerase 2-alpha (Homo sapiens) (UniProt P11388). The conditions noted are these: 50 to 200 uM.

Structures are written as SMILES. The source made the active and inactive calls. The calls are words filed in the database; no cut-off is given here. A value given as a limit tells only on which side of the number the result lay.

Sequence of DNA topoisomerase 2-alpha (Homo sapiens) (P11388 whole entry): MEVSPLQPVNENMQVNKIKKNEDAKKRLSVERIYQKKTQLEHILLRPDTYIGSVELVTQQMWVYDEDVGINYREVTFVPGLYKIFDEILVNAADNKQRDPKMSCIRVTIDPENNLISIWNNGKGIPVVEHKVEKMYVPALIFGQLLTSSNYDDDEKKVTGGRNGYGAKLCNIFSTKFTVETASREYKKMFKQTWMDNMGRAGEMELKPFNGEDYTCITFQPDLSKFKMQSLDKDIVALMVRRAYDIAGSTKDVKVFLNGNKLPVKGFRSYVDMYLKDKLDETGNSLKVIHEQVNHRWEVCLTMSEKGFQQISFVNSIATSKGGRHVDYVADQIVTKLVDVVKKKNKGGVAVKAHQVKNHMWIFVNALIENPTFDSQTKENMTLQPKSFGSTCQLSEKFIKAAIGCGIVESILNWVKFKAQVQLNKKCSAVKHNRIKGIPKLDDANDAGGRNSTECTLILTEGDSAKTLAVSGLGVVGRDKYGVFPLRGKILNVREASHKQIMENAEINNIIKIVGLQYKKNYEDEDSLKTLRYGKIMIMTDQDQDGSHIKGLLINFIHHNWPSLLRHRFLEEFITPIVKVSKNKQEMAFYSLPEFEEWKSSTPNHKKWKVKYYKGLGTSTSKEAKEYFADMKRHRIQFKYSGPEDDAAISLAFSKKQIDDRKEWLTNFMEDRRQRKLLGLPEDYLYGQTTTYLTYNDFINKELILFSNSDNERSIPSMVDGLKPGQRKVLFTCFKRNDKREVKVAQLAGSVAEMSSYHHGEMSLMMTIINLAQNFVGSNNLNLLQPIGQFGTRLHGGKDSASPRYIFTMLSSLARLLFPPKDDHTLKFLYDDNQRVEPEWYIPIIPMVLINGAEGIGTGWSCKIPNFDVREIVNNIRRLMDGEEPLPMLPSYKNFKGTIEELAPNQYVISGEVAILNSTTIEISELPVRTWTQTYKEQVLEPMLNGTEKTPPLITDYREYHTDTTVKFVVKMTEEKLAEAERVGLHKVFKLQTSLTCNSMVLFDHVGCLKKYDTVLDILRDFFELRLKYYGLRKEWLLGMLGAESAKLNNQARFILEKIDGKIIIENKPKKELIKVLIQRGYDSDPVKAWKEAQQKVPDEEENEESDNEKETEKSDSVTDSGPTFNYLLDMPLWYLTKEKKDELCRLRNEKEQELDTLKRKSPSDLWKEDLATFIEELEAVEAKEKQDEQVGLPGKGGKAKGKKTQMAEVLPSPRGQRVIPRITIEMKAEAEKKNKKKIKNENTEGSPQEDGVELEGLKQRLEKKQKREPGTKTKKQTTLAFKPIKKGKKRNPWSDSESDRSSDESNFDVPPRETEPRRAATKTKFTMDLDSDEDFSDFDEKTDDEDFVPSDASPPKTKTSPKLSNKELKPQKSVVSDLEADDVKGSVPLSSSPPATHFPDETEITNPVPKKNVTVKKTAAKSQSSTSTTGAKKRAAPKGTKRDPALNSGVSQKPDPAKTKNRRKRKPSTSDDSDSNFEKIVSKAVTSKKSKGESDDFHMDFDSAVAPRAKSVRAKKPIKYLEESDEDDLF

With `CCNC(=O)OCc1c(COC(=O)NCC)c2n(c1C)Cc1c(c3ccccc3n1CC)C2`, the half-maximal inhibitory concentration (IC50) was 0.14 µM in data set [1]; 3.22 µM in data set [2]; 1.4 µM in [4]; 4.61 µM in data set [5]; 4.9 µM in data set [6]; 5.14 µM in data set [7]. For the same compound, the result in [3] was Active.
Turning to `CCNC(=O)OCc1c(COC(=O)NCC)c2n(c1C)Cc1c(c3ccccc3n1C)C2`, the IC50 amounted to 0.28 µM in [8]; 0.78 µM in data set [9]; 2.75 µM in [10]; 15.5 µM in data set [11]; 2.6 µM in [12]; 11.3 µM in data set [14]. Moreover, the IC50 in data set [1] turned out to be 0.04 µM; in data set [2] it was 2.33 µM; in data set [18] it was 0.46 µM; in [4] it was 2.84 µM; in data set [5], 4.11 µM; in data set [6], 1.9 µM. In [19], this compound returned an IC50 of 4.83 µM. In addition, the “Ratio IC50” value amounted to 0.94 in data set [13] and 0.36 in [15]. Besides, the inhibition entry in data set [16] is “Dose-dependent effect”. The inhibition result in [17] was “Active”.
For the compound `CC(C)NC(=O)OCc1c(COC(=O)NC(C)C)c(-c2ccc(F)cc2)n2c1Cc1c(n(C)c3ccccc13)C2`, the result in data set [20], in [24], in data set [3] and in data set [25] was Active. For the same compound, the Activity result in data set [21] is listed as “Toxic”. Moreover, the outcome in data set [22] was inactive. Moreover, the half-inhibitory concentration (IC50) in [10] came out at 14.2 µM; in [11], 25.9 µM; in data set [12], 15.6 µM; in [1] it was 0.11 µM; in [2] it was 6.09 µM; in [18] it was 2.19 µM. Also, the IC50 in data set [4] is 7.46 µM; in [5], 6.71 µM; in data set [6] it was 6.56 µM. Besides, the inhibition in vivo at 35 mg/kg in [23] was more than 99%. Moreover, in data set [13], the “Ratio IC50” value came out at 1.1.
Take `COc1cc([C@@H]2c3cc4c(cc3[C@@H](O[C@@H]3O[C@@H]5CO[C@@H](C)O[C@H]5[C@H](O)[C@H]3O)[C@H]3COC(=O)[C@H]23)OCO4)cc(OC)c1O`: in [26], the inhibition entry was “Active”.

What is called IC50 is the concentration that gives 50% inhibition. Read a low IC50 as inhibition by little substance.
